Reference: ChEMBL document CHEMBL2169786, “5-Arylidenethioxothiazolidinones as inhibitors of tyrosyl-DNA phosphodiesterase I” (J Med Chem, 2012)
Calls of active or inactive are those of the source. The calls are words filed in the database; no cut-off is given here.

What was measured:
[1] = molecular target: T1, Tyrosyl-DNA phosphodiesterase 1 (Homo sapiens, UniProt Q9NUW8); assay: Inhibition of human recombinant Tdp1 expressed in Tdp1 knockout chicken DT40 cells using 5'-32P-labeled 5'-GATCTAAAAGACTT-pY-3' as substrate after 15 mins by PAGE analysis
T1 sequence (Q9NUW8 whole entry): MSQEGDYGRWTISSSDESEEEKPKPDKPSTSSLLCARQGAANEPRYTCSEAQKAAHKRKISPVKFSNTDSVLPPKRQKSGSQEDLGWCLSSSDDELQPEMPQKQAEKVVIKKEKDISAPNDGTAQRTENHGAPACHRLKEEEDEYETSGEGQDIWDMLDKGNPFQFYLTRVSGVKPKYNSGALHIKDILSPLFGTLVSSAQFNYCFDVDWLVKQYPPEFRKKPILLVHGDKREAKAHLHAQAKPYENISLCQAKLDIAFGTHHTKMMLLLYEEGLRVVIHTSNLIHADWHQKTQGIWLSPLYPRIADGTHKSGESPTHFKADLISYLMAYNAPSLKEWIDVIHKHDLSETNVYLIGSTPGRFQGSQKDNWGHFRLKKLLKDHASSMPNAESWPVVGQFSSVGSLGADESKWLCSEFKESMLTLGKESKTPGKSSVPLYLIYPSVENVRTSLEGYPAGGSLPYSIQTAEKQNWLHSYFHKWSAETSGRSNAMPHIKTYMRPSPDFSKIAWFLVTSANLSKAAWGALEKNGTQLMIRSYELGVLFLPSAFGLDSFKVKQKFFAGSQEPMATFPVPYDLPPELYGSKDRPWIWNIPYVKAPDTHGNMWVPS

[2] = molecular target: T1, Tyrosyl-DNA phosphodiesterase 1; assay: Inhibition of human recombinant Tdp1 assessed as conversion of 14-mer 5'-32P-labeled 3'-phosphotyrosyl DNA substrate N14Y to 14-mer 5'-32P-labeled 3'-phosphate DNA product N14P after 15 mins by PAGE analysis
[3] = molecular target: T1, Tyrosyl-DNA phosphodiesterase 1; assay: Inhibition of human recombinant Tdp1 assessed as conversion of 14-mer 5'-32P-labeled 3'-phosphotyrosyl DNA substrate N14Y to 14-mer 5'-32P-labeled 3'-phosphate DNA product N14P after 15 mins by PAGE analysis in presence of bovine serum albumin
[4] = molecular target: T1, Tyrosyl-DNA phosphodiesterase 1; assay: Ratio of IC50 for human recombinant Tdp1 in presence of bovine serum albumin to IC50 for human recombinant Tdp1 in absence of bovine serum albumin
[5] = molecular target: T1, Tyrosyl-DNA phosphodiesterase 1; assay: Binding affinity to human recombinant Tdp1 in amine coupled to CM5 sensor chip by surface plasmon resonance analysis
In short: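 SPR: Tdp1 amine-coupled to CM5 chip (~6000 RU), active site protected during coupling by prebinding 2 μM 3′-phosphate 14-mer oligo to 1 μM Tdp1 in 10 mM sodium acetate pH 4.5, 20 min. Compound series 0.39–50 μM in Tris/KCl/EDTA/DTT/BSA running buffer with 5% DMSO, pH 7.5, injected at 30 μL/min, 25 °C. Buffer-cycle referencing; DMSO calibration.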

Homo sapiens = species on record: Homo sapiens; assay: Selectivity ratio of IC50 for recombinant Tdp2 to IC50 for human recombinant Tdp1
[6] = molecular target: T2, Tyrosyl-DNA phosphodiesterase 2 (Homo sapiens, UniProt O95551); assay: Inhibition of recombinant Tdp2
T2 sequence (O95551 whole entry): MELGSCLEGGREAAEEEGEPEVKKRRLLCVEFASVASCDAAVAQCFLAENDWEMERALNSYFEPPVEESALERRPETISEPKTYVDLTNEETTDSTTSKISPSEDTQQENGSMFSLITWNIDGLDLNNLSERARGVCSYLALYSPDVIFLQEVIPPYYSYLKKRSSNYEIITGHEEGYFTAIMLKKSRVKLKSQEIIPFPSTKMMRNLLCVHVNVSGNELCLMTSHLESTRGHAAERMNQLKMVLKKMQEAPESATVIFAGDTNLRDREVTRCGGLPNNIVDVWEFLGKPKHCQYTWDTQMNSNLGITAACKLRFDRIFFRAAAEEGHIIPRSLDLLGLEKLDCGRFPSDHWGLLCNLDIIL

[7] = test system: N14Y tyrosyl-oligonucleotide (DNA, no organism); assay: Binding affinity to biotin- GATCTAAAAGACTT-Tyr immobilized CM5 sensor chip by surface plasmon resonance analysis

Row | IC50 [2] [µM] | Compound | also measured
1 | 13 | O=C1NC(=S)N(Cc2ccccc2)/C1=C\c1ccc(O)c(O)c1 | 
2 | 46 | O=C1NC(=S)/C(=C/c2ccc(-c3ccccc3)s2)S1 | 
3 | > 333 | O=C(O)c1ccc(/C=C2\NC(=S)N(c3ccccc3)C2=O)cc1 | 
4 | 7.1 | O=C1NC(=S)/C(=C/c2cc(O)ccc2O)S1 | IC50 [1]: 76 µM
5 | 34 | O=C1NC(=S)/C(=C/c2ccccc2O)S1 | 
6 | 2.6 | O=C1NC(=S)/C(=C/c2ccc(O)c(O)c2)S1 | IC50 [1]: 41 µM
7 | 8.5 | O=C1NC(=S)/C(=C/c2ccccc2C(=O)O)S1 [listing 1 of 2 here] | IC50 [1]: 280 µM
8 | > 333 | O=C1NC(=S)N(Cc2ccccc2)/C1=C\c1ccc(C(=O)O)cc1 | 
9 | > 333 | O=C1/C(=C/c2ccc(F)cc2)NC(=S)N1c1ccccc1 | 
10 | > 111 | O=C1NC(=O)/C(=C/c2ccc(C(=O)O)cc2)S1 | 
11 | 18 | N#C/C(=C\c1ccc(O)c(O)c1)C(=S)NCc1ccccc1 | 
12 | 40 | Cn1cc(/C=C2\SC(=O)NC2=S)c2ccccc21 | 
13 | 74 | O=C1/C(=C/c2ccc(O)c(O)c2)NC(=S)N1c1ccccc1 | 
14 | 12 | O=C1NC(=S)/C(=C/c2ccc3[nH]ccc3c2)S1 | 
15 | 15 | O=C1NC(=S)/C(=C/c2ccccc2C(=O)O)S1 [listing 2 of 2 here] | IC50 [1]: 138 µM
16 | 39 | O=C1NC(=S)/C(=C/c2ccc(O)cc2)S1 | 
17 | 5.8 | O=C1NC(=S)/C(=C/c2cccc(O)c2O)S1 | IC50 [1]: 220 µM
18 | > 333 | N#C/C(=C\c1ccc2ccccc2c1)C(N)=S | 
19 | 7.8 | O=C1NC(=S)/C(=C/c2ccc(C(=O)O)cc2)S1 [listing 1 of 2 here] | IC50 [1]: 6.9 µM
20 | 15 | O=C1NC(=S)/C(=C/c2cccc(C(=O)O)c2)S1 | 
21 | 16 | O=C1NC(=S)/C(=C/c2ccc(C(=O)O)cc2)S1 [listing 2 of 2 here] | IC50 [1]: 11 µM
22 | 11 | COc1cc(/C=C2\SC(=O)NC2=S)ccc1O | 
23 | 26 | O=C1NC(=S)/C(=C/c2cccc(O)c2)S1 | 
24 | > 333 | N#C/C(=C\c1ccc(O)c(O)c1)C(=O)NCc1ccccc1 | 

The remaining lines, values behind:

Row | Compound | IC50 [2] [µM] | also measured
25 | O=C1NC(=S)/C(=C/c2ccc(O)cc2O)S1 | 4.1 | IC50 [1]: 76 µM
26 | N#C/C(=C\c1ccc(F)cc1)C(N)=S | > 333 | 
27 | O=C1NC(=S)/C(=C/c2ccc(Br)cc2)S1 | 30 | 
28 | N#C/C(=C\c1ccc(O)c(O)c1)C(N)=O | > 333 | 
29 | N#CC(C#N)=Cc1cc(O)c(O)c(O)c1 [TYRPHOSTIN 25] | > 333 | 
30 | N#C/C(=C\c1ccc(O)c(O)c1)C(=O)O | > 333 | 
31 | O=C1NC(=S)/C(=C/c2ccc([N+](=O)[O-])cc2)S1 | 19 | 
32 | N#C/C(=C\c1ccc(Br)cc1)C(N)=S | > 333 | 
33 | N#Cc1ccc(/C=C2\SC(=O)NC2=S)cc1 | 28 | 
34 | COc1cc(/C=C2\SC(=O)NC2=S)cc(OC)c1O | 48 | 
35 | COC(=O)c1cccc(/C=C2\SC(=O)NC2=S)c1 | 51 | 
36 | O=C1NC(=S)/C(=C/c2ccc(P(=O)(O)O)cc2)S1 | 2.2 | IC50 [1]: 69 µM
37 | COC(=O)c1ccc(/C=C2\SC(=O)NC2=S)cc1 | 6.7 | IC50 [1]: 38 µM
38 | O=C1NC(=S)/C(=C/c2ccccc2-c2nnn[nH]2)S1 | 111 | 
39 | O=C1NC(=S)/C(=C/c2ccncc2)S1 | 75 | 
40 | N#C/C(=C\c1ccc2[nH]ccc2c1)C(N)=S | > 333 | 
41 | O=C1NC(=S)/C(=C/c2ccccc2S(=O)(=O)O)S1 | 20 | 
42 | N#C/C(=C\c1ccc(C(=O)O)cc1)C(N)=S | 12 | 
43 | O=C1NC(=S)/C(=C/c2ccc(-c3nnn[nH]3)cc2)S1 | 32 | 
44 | O=C1NC(=S)/C(=C/c2cccnc2)S1 | 44 | 
45 | N#C/C(=C\c1ccc([N+](=O)[O-])cc1)C(N)=S | > 333 | 
46 | CC(=O)Nc1ccc(/C=C(\C#N)C(N)=S)cc1 | > 333 | 
47 | CCOP(=O)(OCC)c1ccc(/C=C2\SC(=O)NC2=S)cc1 | 29 | 
48 | O=C1NC(=O)/C(=C/c2ccc3[nH]ccc3c2)S1 | > 111 | 
49 | O=C1NC(=S)/C(=C/c2ccc(F)cc2)S1 | 27 | 
50 | O=C1NC(=S)/C(=C/c2ccc(O)c(O)c2O)S1 | 0.87 | IC50 [3]: 2.8 µM; Ratio IC50 [4]: 3; IC50 [1]: 35 µM; Activity [5]: Dose-dependent effect; Ratio IC50 (Homo sapiens): 20; IC50 [6]: 17 µM; Activity [7]: inactive
51 | O=C1NC(=O)/C(=C/c2ccc(F)cc2)S1 | > 333 | 
52 | O=C1NC(=S)/C(=C/c2csc3ccccc23)S1 | 34 | 
